Results published in article PMC5207485 (Bioorganic & medicinal chemistry, 2016).
Like-named read-outs stand apart in the source and are kept apart here.

Key:
[1] = macaque, IN nasal spray, maximum of 5 IU/kg OT; cited from earlier work
[2] = CSF OT levels after IV and IN nasal spray OT, maximum 5 IU/kg; assay type: in vivo; details: macaque, maximum of 5 IU/kg OT, same calculation from data of ref 38
[3] = IN 24 IU OT, 75 minutes post administration, baseline 20 pg/ml; cited from earlier work
[4] = rhesus macaque, intravenous dose; cited from earlier work
[5] = titi monkey models; cited from earlier work
[6] = PET imaging of [18F]ALS-I-41 in Sprague-Dawley rats; assay type: in vivo; details: rat PET
Procedure, shortened: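 Female Sprague-Dawley rats (200–330 g), isoflurane induction 4–5% and maintenance 1–2% in oxygen, vitals and temperature monitored. [18F]tracer was given IM at 340–390 μCi in 100 μl above the knee, with scanning from 15 min post-injection, or as a 30 min tail-vein infusion of 250–310 μCi in 10% ethanol/saline by syringe pump. 2 h PET with Co-57 attenuation correction; time-activity curves for whole brain, arm muscle and skull.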

[7] = PET scan of [18F]ALS-I-41 in a cynomolgus macaque, IV bolus; assay type: in vivo, cynomolgus macaque (Macaca fascicularis)
Procedure, shortened: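 Single male cynomolgus macaque (8.1 kg), Telazol 3 mg/kg IM, then intubated and ventilated on 1–2% isoflurane in oxygen with continuous vital monitoring. 5 mCi of the [18F]tracer given IV, then brain PET for 2 h, co-registered to the animal's MRI. Summed frames at 9–26 min and 90–120 min post-injection were used to assess distribution.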

[8] = Plasma concentration of ALS-I-41 after IN or IM administration; assay type: in vivo, rhesus macaque; details: for Time Plasma Max: male rhesus
human OXTR = details: displacing [^3H]OT at a concentration of 2 nM; cited from earlier work
[9] = CSF concentration of ALS-I-41 after IN or IM administration; assay type: in vivo, rhesus macaque; details: for Time Max: macaque CSF; for Ave Max in CSF / Time CSF Max: male rhesus
Procedure, shortened: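 Four male rhesus macaques (5 yr, 9–13 kg) under IM Telazol (4–5 mg/kg) with IV propofol drip (10 mg/kg/hr). Test compound in propylene glycol, given IN by face-mask pediatric nebulizer over 8 min (dose from nebulizer residue) or IM 6.15 mg into the inner thigh. Lumbar CSF was analysed unprocessed by LC-MS/MS in duplicate (C18, 70:30:0.1 water/methanol/formic acid). Detection limit ~1 pg/ml; blood-contaminated samples excluded.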

[10] = aerosolized IN high dose, ave dose 7690 μg
[11] = aerosolized IN low dose, ave dose 202 μg
[12] = rhesus, IN 7.5 mg target dose vs low dose

oxytocin [OT]
change of CSF OT [1]: no significant change
maximum reported CSF OT increase [2]: ~22 pM
OT levels in human CSF post administration [3]: 30 pg/mL

Cc1ccccc1N1CCN(S(=O)(=O)CC23CCC(CC2NC(=O)C(N)CCS(C)(=O)=O)C3(C)C)CC1 [L-368,899]
time remaining in the CSF post injection [4]: over 250 minutes

CS(=O)(=O)N1CCC(Oc2ccc(CC(=O)N3CCC(N4C(=O)CCc5ccccc54)CC3)c(OCC[18F])c2)CC1 [[^18F]ALS-I-41]
brain penetration [5]: no significant brain penetration
metabolism suggested by rapid uptake in the bone [6]: rapidly metabolized on first pass
time at which distribution of the tracer throughout the entire brain peaked ([7]; cynomolgus macaque, 5 mCi IV bolus): 15 to 30 min
brain uptake versus neck muscle tissue (TAC) ([7]; cynomolgus macaque, 5 mCi IV, 2 hour scan): only a fraction of the dose reaches the brain
tracer remaining in the thalamic region at the end of the scan ([7]; cynomolgus macaque, 2 hour scan): very little remained
bone uptake ([7]; monkey model (macaque PET scan)): no significant bone uptake detected

CS(=O)(=O)N1CCC(Oc2ccc(CC(=O)N3CCC(N4C(=O)CCc5ccccc54)CC3)c(OCCF)c2)CC1 [ALS-I-41]
Time Plasma Max ([8]; IM, dose 6150 μg): 60 m
Time Plasma Max [8, 10]: 15 m
Time Plasma Max [8, 11]: 5 m
increase in plasma concentrations, high dose IN in comparison to low dose IN [8, 12]: 150 fold
Ki (human OXTR): 16 nM
Time Max ([9]; IM 6.15 mg): 120 m
Time Max ([9]; IN 7.69 mg): 60 m
time retained within the brain ([9]; macaque, after IN or IM administration): over 2 hours
Ave Max in CSF ([9]; IM, dose 6150 μg): 478 pg/mL
Time CSF Max ([9]; IM, dose 6150 μg): 120 m
Ave Max in CSF [9, 10]: 97.2 pg/mL
Time CSF Max [9, 10]: 60 m
Ave Max in CSF [9, 11]: 7.36 pg/mL
Time CSF Max [9, 11]: 120 m
brain penetration ([9]; rhesus macaque, via CSF extraction and PET imaging): mild brain penetrant
increase in CSF concentration, high dose IN in comparison to low dose IN [9, 12]: 14 fold
